Laboratory results taken from ChEMBL document CHEMBL1122461, “Antiviral compounds. 1. Structure-activity relationship of some antiviral enediones derived from aldehydo sugars” (1983).

Assays:
[1] = test system: Human alphaherpesvirus 1; assay: Antiviral activity against HSV-1 (Herpes simplex virus); format: functional
Summary of the method: (§1)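 Disk-diffusion gradient assay. BSC1 (M199) or Vero (RPMI) monolayers with 10% inactivated calf serum are infected to give confluent plaques. They are overlaid with Eagle's/1% agar/5% calf serum. A 5-mm paper disk soaked in compound (5 mg/mL in DMSO) is placed centrally, then 3–4 days at 37 °C, fix and stain. Diameter of the destroyed central zone = toxicity. Plaque-free diameter minus toxic diameter = antiviral activity.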

[2] = test system: Vero; assay: Cytotoxicity against BSCL and Vero cells; format: functional, Chlorocebus sabaeus; summary of the method: as §1
[3] = test system: Human alphaherpesvirus 1; assay: Growth inhibition against HSV-1 virus in BSCL cells at the dose of 17.0 ug/mL and 22h time of treatment.; format: functional; details: Human alphaherpesvirus 1, BSCL
Summary of the method: (§2)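 HSV-1 grown 22 h in BSC1 cells in the presence of compound after infection at 1 pfu/cell (1 h, 37 °C, wash, medium with 2% calf serum). Virus yield is titred by plaque assay on agar overlay: 4 days at 37 °C, crystal violet stain, plaque count. Reported as % inhibition of virus growth.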

[4] = test system: Human alphaherpesvirus 1; assay: Inhibition of viral DNA synthesis in HSV-1 virus at the dose of 17.0 ug/mL.; format: functional
Summary of the method: (§3)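 HSV-1-infected BSC1 cells labelled with [3H]thymidine (2 μCi/mL) from 3 h post-infection and harvested at 22 h. Lysed with 1% SDS and 0.3 mg/mL Pronase for 5 h at 37 °C. DNA banded on CsCl gradient (pH 8.0, 35000 rpm, 20 °C, 48 h). TCA-precipitable radioactivity in viral and cellular DNA peaks is summed and expressed as % of infected untreated culture.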

[5] = test system: BSC-1; assay: Inhibition of cellular DNA synthesis in BSCL cells at the dose of 17.0 ug/mL.; format: functional, Cercopithecidae; details: Chlorocebus aethiops; summary of the method: as §3
[6] = test system: Vaccinia virus; assay: Antiviral activity against Vaccinia virus; format: functional, Orthopoxvirus vaccinia; set-up: unit not given here; summary of the method: as §1
[7] = test system: Semliki Forest virus; assay: Antiviral activity against forest virus; format: functional; summary of the method: as §1
[8] = test system: Human alphaherpesvirus 1; assay: Growth inhibition against HSV-1 virus in BSCL cells at the dose of 1.4 ug/mL and 22h time of treatment.; format: functional; details: Human alphaherpesvirus 1, BSCL; summary of the method: as §2
[9] = test system: BSC-1; assay: Inhibition of cellular DNA synthesis in BSCL cells at the dose of 1.4 ug/mL.; format: functional, Cercopithecidae; details: Chlorocebus aethiops; summary of the method: as §3
[10] = test system: Human alphaherpesvirus 1; assay: Inhibition of viral DNA synthesis in HSV-1 virus at the dose of 1.4 ug/mL.; format: functional; summary of the method: as §3
[11] = test system: BSC-1; assay: Inhibition of cellular DNA synthesis in BSCL cells at the dose of 0.8 ug/mL.; format: functional, Cercopithecidae; details: Chlorocebus aethiops; summary of the method: as §3
[12] = test system: Human alphaherpesvirus 1; assay: Growth inhibition against HSV-1 virus in BSCL cells at the dose of 0.8 ug/mL and 22h time of treatment.; format: functional; details: Human alphaherpesvirus 1, BSCL; summary of the method: as §2
[13] = test system: Human alphaherpesvirus 1; assay: Inhibition of viral DNA synthesis in HSV-1 virus at the dose of 0.8 ug/mL.; format: functional; summary of the method: as §3

| Compound | Antiviral activity [1] [mm] | Cytotoxicity [2] [mm] | Antiviral activity [6] | Antiviral activity [7] [mm] | other results |
| --- | --- | --- | --- | --- | --- |
| CC(=O)C(=C[C@@H]1O[C@H](c2ccccc2)O[C@@H]2CO[C@@H](c3ccccc3)O[C@@H]12)C(C)=O | 11 | 10 | 5 | 0 | inhibition at 17 µg/mL [3]: 95.5%; inhibition at 17 µg/mL [4]: 50.9%; inhibition at 17 µg/mL [5]: 80.7% |
| CC(=O)OCC(OC(C)=O)C(OC(C)=O)C(OC(C)=O)C(C=C(C(C)=O)C(C)=O)OC(C)=O (stereo unspecified) | 1 | 8 | 3 | 0 | – |
| CC(=O)/C(=C\[C@@H]1O[C@H](c2ccccc2)O[C@@H]2CO[C@@H](c3ccccc3)O[C@@H]12)C(=O)c1ccccc1 | 12 | 14 | 8 | 0 | – |
| CC(=O)OC(C=C(C(C)=O)C(C)=O)C(OC(=O)c1ccccc1)C(COC(=O)c1ccccc1)OC(C)=O (stereo unspecified) | 4 | 2 | 6 | 4 | – |
| CC(=O)OCC(OC(C)=O)C(OC(C)=O)C(C=C(C(C)=O)C(C)=O)OC(C)=O (stereo unspecified) | 11 | 13 | 0 | 0 | – |
| O=C1OCC/C1=C\[C@@H]1O[C@H](c2ccccc2)O[C@@H]2CO[C@@H](c3ccccc3)O[C@@H]12 | 0 | 3 | 14 | 0 | – |
| CC(=O)/C(=C\[C@@H]1O[C@H](c2ccccc2)O[C@H](CC(=O)Oc2ccccc2)[C@H]1C(=O)Oc1ccccc1)C(=O)Nc1ccccc1 | 2 | 4 | 9 | 0 | – |
| O=C[C@@H]1O[C@H](c2ccccc2)O[C@@H]2CO[C@@H](c3ccccc3)O[C@@H]12 | 8 | 8 | 12 | 6 | – |
| Nc1ccn([C@@H]2O[C@H](CO)[C@@H](O)[C@@H]2O)c(=O)n1 [CYTARABINE] | – | – | – | – | inhibition at 1.4 µg/mL [8]: 93.6%; inhibition at 1.4 µg/mL [9]: 38.3%; inhibition at 1.4 µg/mL [10]: 0% |
| O=c1[nH]c(=O)n([C@H]2C[C@H](O)[C@@H](CO)O2)cc1I [IDOXURIDINE] | – | – | – | – | inhibition at 0.8 µg/mL [11]: 21.5%; inhibition at 0.8 µg/mL [12]: 71.3%; inhibition at 0.8 µg/mL [13]: 31.1% |
